According to PMC3346155 (Drug Design, Development and Therapy, 2012):
Entries after “also recorded” stand apart in the source; their conditions may differ. *1 amine or outer side, *2 acyl side, *3 side chain or, on linkers, in order; H or OH if unused. Where a SMILES comes first, the peptide text is derived from it. Side-chain parts run from the residue outwards. [ ]: non-standard residue; d: D form. The star is where a group is joined. Ethylenediamine = C(CN[*:2])N[*:1]; Hyp = O=C(O)[C@@H]1C[C@@H](O)CN1; Phg = N[C@H](C(=O)O)c1ccccc1; CO = O=C([*:1])[*:2]; Bn = c1ccc(C*)cc1

Assays:
[1] = system: human sst2; details: cited from earlier work; for IC50: read-out: IC50, binding affinity to sst2, human sst2, mean ± SEM
[2] = system: human sst1; details: cited from earlier work; for IC50: read-out: IC50, binding affinity to sst1, human sst1, mean ± SEM
[3] = system: human sst5; details: cited from earlier work; for IC50: read-out: IC50, binding affinity to sst5, human sst5, mean ± SEM
[4] = system: human sst4; details: read-out: IC50, binding affinity to sst4, mean ± SEM; cited from earlier work
[5] = system: human sst3; details: cited from earlier work; for IC50: read-out: IC50, binding affinity to sst3, human sst3, mean ± SEM
[6] = Blood glucose levels after a single subcutaneous dose in healthy volunteers; assay type: in vivo, human
How it was run: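 Healthy males aged 18–40 received one s.c. dose (1–1200 μg) or placebo between 8 and 9 am, about 1 h after a light standardized meal. Blood glucose was measured by the central standard laboratory panel at these times: pre-breakfast before dosing; before and 60 min after a standard lunch on Day –1 and Day 1; 2 h post-dose; and 23 h post-dose on Day 2.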

[7] = Safety and tolerability of a single subcutaneous dose in healthy volunteers; assay type: in vivo, human
How it was run: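 Randomized, double-blind, placebo-controlled ascending single s.c. doses; cohorts had 4–8 active and 2 placebo subjects. Subjects were confined from about 36 h pre-dose until 48-h safety results were available, with follow-up over 7 days. AEs came from self-report, investigator questioning, examination or laboratory tests. Laboratory abnormalities counted as AEs only if symptomatic or treated. SAEs were recorded until 4 weeks after the trial. Laboratory tests were run centrally, with descriptive statistics.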

[8] = compared with octreotide; cited from earlier work
[9] = Plasma pharmacokinetics after a single subcutaneous dose in healthy volunteers; assay type: in vivo, human
How it was run: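 Single s.c. dose in healthy males. Blood was drawn by venipuncture or forearm cannula up to 144 h post-dose and centrifuged to plasma. Drug was quantified by validated radioimmunoassay (LLOQ 0.03 ng/mL); values below the LLOQ were set to zero. Parameters came from non-compartmental analysis, reported as median (range) for tmax and mean ± SD otherwise. Dose proportionality was tested by a log-dose versus log-parameter linear model.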

[10] = system: GHRH-stimulated GH secretion; test: GHRH stimulation test, GH suppression in healthy volunteers; assay type: in vivo, human; details: for Emax, maximum GH reduction: value ± standard error
How it was run: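 The GHRH stimulation test ran on Day –1 and Day 1. A 1 μg/kg GHRH bolus was given about 3 h after the s.c. dose. Plasma GH was sampled at −60 and 0 min and up to 120 min after GHRH, and measured by chemiluminescence assay (LLOQ 0.06 ng/mL).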

[11] = single s.c. dose 1200 μg, n = 6
[12] = male, human, plasma, sc, 2.5 ug
[13] = male, human, plasma, sc, 100 ug
[14] = male, human, plasma, sc, 200 ug
[15] = male, human, plasma, sc, 300 ug
[16] = male, human, plasma, sc, 600 ug
[17] = male, human, plasma, sc, 1200 ug
[18] = single s.c. dose, across dose levels, healthy male volunteers

Octreotide [reference compound]
IC50 [1]: 0.38 ± 0.08 nM | IC50 [2]: 280 ± 80 nM | IC50 [3]: 6.3 ± 1 nM | IC50 [4]: > 1000 nM | IC50 [5]: 7.1 ± 1.4 nM

NCCCC[C@@H]1NC(=O)[C@@H](Cc2c[nH]c3ccccc23)NC(=O)[C@H](c2ccccc2)NC(=O)[C@@H]2C[C@@H](OC(=O)NCCN)CN2C(=O)[C@H](Cc2ccccc2)NC(=O)[C@H](Cc2ccc(OCc3ccccc3)cc2)NC1=O [Pasireotide] (cyclo([Hyp]([CO-Ethylenediamine])[Phg][dW]KY(Bn)F))
glucose values ([6]; all dose groups, twenty-three hours after the injection): normal for all groups | blood glucose levels ([6]; doses between 200 μg and 1200 μg, 2–6 hours after administration, resolved by 23 hours post-dosing): Transient elevations in blood glucose levels | glucose levels ([6]; single s.c. dose 600 μg and 1200 μg, six hours after administration): higher than those of placebo recipients | lower affinity for sst2 compared with octreotide ([1]; ratio versus octreotide): 2.6 times | IC50 [1]: 1 ± 0.1 nM | AEs considered related to the study drug ([7]; observed in the 1200 μg dose group only, of a total of 12 AEs in the study): eight | increased lipase level ([7]; one subject, single s.c. dose 10 μg, 48 hours post-dose, normal range 23–300 U/L): 523 U/L | subjects who experienced at least one AE [7, 11]: 6 subjects | subjects who experienced nausea [7, 11]: five | deaths, serious adverse events, clinically significant changes in laboratory values, vital signs or ECG ([7]; single s.c. dose 1–1200 μg, any dose, healthy male volunteers): no serious adverse events observed at any dose; also recorded: no reports of death, SAEs, or clinically significant changes in laboratory values, vital signs or ECG parameters | tolerability ([7]; single s.c. dose 1–1200 μg, healthy male volunteers): generally well tolerated | maximum tolerable dose ([7]; single s.c. dose, tested range 1–1200 μg, healthy male volunteers): not established within the tested range | metabolic stability [8]: greater metabolic stability than octreotide | higher binding affinity for sst1 compared with octreotide ([2]; ratio versus octreotide): 30 fold | IC50 [2]: 9.3 ± 0.1 nM | higher binding affinity for sst5 than endogenous somatostatin ([3]; ratio versus endogenous somatostatin): 2 fold | higher binding affinity for sst5 compared with octreotide ([3]; ratio versus octreotide): 39 fold | IC50 [3]: 0.16 ± 0.01 nM | IC50 [4]: > 1000 nM | AUC(0-t) [9, 12]: 0.11 ± 0.09 ng·h/mL | Cmax [9, 12]: 0.06 ± 0.01 ng/mL | Tmax [9, 12]: 15 min | AUC(0-t) ([9]; male, human, plasma, sc, 10 ug): 0.66 ± 0.25 ng·h/mL | Cmax ([9]; male, human, plasma, sc, 10 ug): 0.24 ± 0.06 ng/mL | Tmax ([9]; male, human, plasma, sc, 10 ug): 15 min | Vd/F ([9]; male, human, plasma, sc, 10 ug): 38.1 L | AUC(0-t) ([9]; male, human, plasma, sc, 30 ug): 2.78 ± 1.02 ng·h/mL | Cmax ([9]; male, human, plasma, sc, 30 ug): 0.72 ± 0.17 ng/mL | Tmax ([9]; male, human, plasma, sc, 30 ug): 15 min | Vd/F ([9]; male, human, plasma, sc, 30 ug): 105 ± 5.7 L | half-life ([9]; male, human, plasma, sc, 30 ug): 444 ± 132 min | AUC(0-inf) [9, 13]: 9.59 ± 2.44 ng·h/mL | AUC(0-t) [9, 13]: 9.1 ± 2.37 ng·h/mL | CL/F [9, 13]: 183 mL/min | Cmax [9, 13]: 2.23 ± 0.45 ng/mL | Tmax [9, 13]: 30 min | Vd/F [9, 13]: 131 ± 41 L | AUC(0-inf) [9, 14]: 17.5 ± 3.82 ng·h/mL | AUC(0-t) [9, 14]: 16.8 ± 3.65 ng·h/mL | CL/F [9, 14]: 198 mL/min | Cmax [9, 14]: 3.73 ± 0.9 ng/mL | Tmax [9, 14]: 22.8 min | Vd/F [9, 14]: 162 ± 33.9 L | AUC(0-inf) [9, 15]: 27.1 ± 6.98 ng·h/mL | AUC(0-t) [9, 15]: 26 ± 6.87 ng·h/mL | CL/F [9, 15]: 198 mL/min | Cmax [9, 15]: 4.71 ± 1.79 ng/mL | Tmax [9, 15]: 22.8 min | Vd/F [9, 15]: 180 ± 44.3 L | AUC(0-inf) [9, 16]: 78.6 ± 12.3 ng·h/mL | AUC(0-t) [9, 16]: 75.6 ± 11.2 ng·h/mL | CL/F [9, 16]: 130 mL/min | Cmax [9, 16]: 15.6 ± 3.25 ng/mL | Tmax [9, 16]: 30 min | Vd/F [9, 16]: 464 ± 440 L | AUC(0-inf) [9, 17]: 93.6 ± 13.6 ng·h/mL | AUC(0-t) [9, 17]: 90.4 ± 13.2 ng·h/mL | CL/F [9, 17]: 218 mL/min | Cmax [9, 17]: 22.2 ± 5.53 ng/mL | Tmax [9, 17]: 30 min | Vd/F [9, 17]: 1190 ± 1570 L | half-life [9, 17]: 546 ± 126 min | partial AUC in the γ phase as contribution to total AUC∞ ([9]; single s.c. dose, 600 μg and 1200 μg, healthy male volunteers): < 15% | Tmax [9, 18]: 15 to 30 min | t½,β (effective elimination half-life), mean [9, 18]: 420 to 660 min | Vz/F, mean value ([9]; single s.c. dose, low doses (10 μg), healthy male volunteers): 40 L | Emax, maximum GH reduction ([10]; non-linear Emax model for GH AUC ratio versus Cavg): 0.99 ± 0.03 | Emax, maximum GH reduction ([10]; non-linear Emax model for GH AUC ratio versus dose): 1.00 ± 0.00 | GH suppression ([10]; single pasireotide doses between 200 μg and 1200 μg s.c.): 79%–96% | decrease in GH AUC2h ([10]; single s.c. dose 30–100 μg): approximately 45% | reduction in GH AUC2h ([10]; single s.c. doses between 1 μg and 10 μg): No reduction | higher binding affinity for sst3 compared with octreotide ([5]; ratio versus octreotide): 5 fold

Lanreotide [reference compound]
IC50 [1]: 0.54 ± 0.08 nM | IC50 [2]: 180 ± 20 nM | IC50 [3]: 17 ± 5 nM | IC50 [4]: 230 ± 40 nM | IC50 [5]: 14 ± 9 nM
